# An excerpt weighted towards active compounds, which were near 1.9% of everything screened.
# MBD2 inh = inhibitors of human MBD2 binding to methylated oligonucleotide. Q9UBB5. TR-FRET. inhibition, % at 4.4 µM. hit rate 0.31% among 370,000. AID 686964; in the data active = inhibition above about 13%
# UHRF1 binding = human UHRF1 methylated DNA binding inhibitors. hit rate 0.75% among 370,000. Q96T88. UHRF1 binding to methylated oligo, TR-FRET. inhibition, % at 4.4 µM; in the data active = inhibition above about 21%;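 note: UHRF1 SRA domain binding a hemimethylated CpG hairpin DNA probe; 0% = median of test compound wells and 100% = reference inhibitor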
# Target sequence (Q96T88 whole entry, looked up, the tested form may be a part): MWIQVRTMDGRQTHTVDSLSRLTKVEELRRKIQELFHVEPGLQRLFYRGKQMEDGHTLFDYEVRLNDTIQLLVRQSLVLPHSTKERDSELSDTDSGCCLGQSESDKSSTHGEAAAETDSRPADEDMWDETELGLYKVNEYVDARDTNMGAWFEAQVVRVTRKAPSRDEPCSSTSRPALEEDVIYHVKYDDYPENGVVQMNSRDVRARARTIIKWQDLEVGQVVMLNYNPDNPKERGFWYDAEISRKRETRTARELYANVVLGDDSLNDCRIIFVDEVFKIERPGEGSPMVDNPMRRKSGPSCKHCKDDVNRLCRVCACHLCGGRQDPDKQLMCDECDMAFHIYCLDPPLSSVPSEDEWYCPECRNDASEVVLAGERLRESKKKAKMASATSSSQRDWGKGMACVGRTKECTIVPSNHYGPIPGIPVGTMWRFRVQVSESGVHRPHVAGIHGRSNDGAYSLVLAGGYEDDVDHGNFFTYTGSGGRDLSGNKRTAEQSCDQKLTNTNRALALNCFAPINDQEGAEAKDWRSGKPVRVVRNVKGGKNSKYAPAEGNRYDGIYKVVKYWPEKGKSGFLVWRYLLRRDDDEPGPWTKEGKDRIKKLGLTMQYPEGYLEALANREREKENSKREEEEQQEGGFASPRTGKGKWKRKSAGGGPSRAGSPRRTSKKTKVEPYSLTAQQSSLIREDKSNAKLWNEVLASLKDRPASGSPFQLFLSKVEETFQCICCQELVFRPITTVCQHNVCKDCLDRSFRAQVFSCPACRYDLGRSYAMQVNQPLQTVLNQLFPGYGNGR
# TDP2 inh = blocks human TDP2 phosphodiesterase activity; O95551; recombinant TDP2, T5PNP hydrolysis, p-nitrophenol absorbance 415 nm; inhibition, % at 12.8 µM; hit rate 0.34% among 370,000; AID 720702;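 active = inhibition above the mean of all tested compounds plus 3 SD, set per campaign, cut at about 25% in these data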;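 note: 0% = DMSO with enzyme and 100% = buffer with substrate but no TDP2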
#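 Assay system: Recombinant human TDP2 | Quantity: 120 nM TDP2 per well | Incubation: 2 h at 37 °C | Signal: Epi absorbance | Evaluation: Percent inhibition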
# Rin1 Abl inh = blocks binding of human Rin1 to Abl. TR-FRET Rin1/Abl binding, biochemical. inhibition, % at 7.35 µM. hit rate 0.4% among 360,000. AID 588664; in the data active = inhibition above about 5%, passing the limit was not always enough
# LEDGF integ inh = blocks HIV-1 LEDGF/p75-dependent DNA integration; hit rate 0.64% among 370,000; inhibition, % at 3.7 µM; AID 743269; TR-FRET IN-LEDGF/p75 DNA integration, Eu/Cy5;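 active = inhibition above the screen-wide mean plus 3 SD, cut at about 13% in these data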;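 note: signal is the Cy5 over europium emission ratio at 671 and 618 nm; 0% = plate median of compound wells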
# An asterisk follows results filed as active; x = not tested or not shown.
SMILES,MBD2 inh,UHRF1 binding,TDP2 inh,Rin1 Abl inh,LEDGF integ inh
CCCc1nc2ccc(Br)cn2c1Cc1ccccc1,3.9,23.0*,-4.8,5.0,3.6
O=C(CSc1nnc(Cc2cccs2)n1-c1ccccc1)Nc1ccccc1-c1ccccc1,-0.6,-0.1,2.2,x,-3.6
CC(C)C[C@@H](CCCc1ccccc1)CCC(=O)N(c1ccccc1)c1ccccc1,2.4,1.1,3.3,x,-0.5
N#C/C(=C\c1ccc(O)cc1)C(=O)N1CCCC1,8.4,21.4*,8.2,-4.7,-2.1
COc1ccc(C2C(C(=O)NCCN(C)C)c3cc(OC)c(OC)cc3C(=O)N2C)cc1OC (configuration not stated),0.1,0.9,9.6,0.2,-0.2
Cc1cc(Cl)c2oc(C(=O)N3CCOCC3)c(C)c2c1,0.1,-3.8,-4.6,-4.0,0.7
Cc1ccc(CSc2nc3c(c(=O)[nH]2)CCC3)cc1,0.6,57.7*,-3.9,-0.7,1.6
COc1ccc2oc(C(=O)N(C)CCOc3ccccc3)c(C)c2c1,-1.4,-2.7,9.1,2.4,6.8
CC(=O)Nc1ccc(CN(C)c2c(C)nc3ccc(C(=O)N4CCN(C(=O)c5ccco5)CC4)cn23)cc1,-4.6,-2.5,-2.2,1.5,-2.4
Cc1ccc(-n2c3c(c(=O)[nH]c2=O)C(NS(=O)(=O)c2ccc(C)cc2)(C(F)(F)F)C(=O)N3)cc1 (configuration not stated),3.4,18.4,-13.6,1.5,5.6
COC1=C(Br)C(=O)c2nc(C)ccc2C1=O,6.1,38.5*,25.3*,0.5,65.3*
CN1CCN(c2nc3c(c(=O)n(C)c(=O)n3C)n2Cc2ccccc2F)CC1,1.0,60.0*,0.4,1.2,-4.2
Cc1cc(C)cc(NC(=O)Cn2c(-c3ccccc3Cl)nc3ccccc32)c1,3.9,21.7*,16.5,1.1,-0.9
Brc1ccc(-c2cnc(-c3cccs3)o2)cc1,6.5,21.5*,9.5,-0.2,3.0
CCC(NC(=O)Cn1c(-c2ccccc2)cc(C(C)=O)c1C)c1ccccc1 (configuration not stated),3.0,0.4,-0.4,x,0.0
Cc1cc(NC(=O)CC#N)n(-c2nc3ccccc3[nH]2)n1,-2.6,-0.8,-11.6,2.0,-0.1
Cc1ccc(/C=C/C(=O)N2CCCN(C(=O)/C=C/c3ccc(C)cc3)CC2)cc1,1.4,-0.9,8.3,-1.6,0.8
CCOC(=O)C1=C(C)N(c2ccc(OC)cc2)C(=O)/C1=C\c1cccs1,7.8,24.9*,2.8,3.2,1.8
COc1ccccc1NC(=O)N1CCN(C)CC1,4.3,34.1*,2.7,0.7,-4.0
CCC(C)Nc1nc2c(c(=O)[nH]c(=O)n2C)n1CCOc1ccccc1 (configuration not stated),0.4,2.2,-9.1,1.4,2.9
CNC(=O)CSc1nnc(-c2cc(C)cc(C)c2)o1,-6.6,67.4*,2.8,4.9,0.2
CCc1ccc(-n2ncc(Cl)c(Oc3ccc(OC)cc3)c2=O)cc1,-4.9,2.0,-4.1,x,3.7
O=C(OCc1cn(Cc2cccc(Cl)c2)nn1)N1CCOCC1,3.8,-0.3,9.1,x,-3.3
COC(=O)c1ccc2nc(-c3cccc(Cl)c3)c(CC3CCCCC3)n2c1,5.1,21.7*,-1.6,x,4.7
CN(C1CCCC1)C1CCN(C(=O)CNC(=O)/C=C/c2ccccc2)CC1,-4.0,3.5,11.7,-4.5,-0.9
SMILES,MBD2 inh,UHRF1 binding,TDP2 inh,Rin1 Abl inh,LEDGF integ inh
CC1CCCN(C(=O)Cn2nnc(-c3ccc([N+](=O)[O-])cc3)n2)C1 (configuration not stated),0.8,28.5*,-5.3,-0.9,-1.9
CSc1ccccc1C(=O)NCc1ccccc1C,3.9,22.4*,-9.2,0.9,-5.1
O=C(O)c1cccc(N/N=C/c2cccc3ccccc23)c1,-2.9,41.6*,9.0,1.8,-0.6
Nc1[nH]c(C(=O)c2ccccc2)c(-c2ccccn2)c1C(=O)c1c[nH]c2ccc(Br)cc12,-1.9,-0.9,7.3,x,-2.0
COc1ccc(NC(=O)c2cc3ccccn3n2)cc1,-6.3,29.5*,-7.3,-2.0,4.3
O=C(NC1CCCC1)c1ccccc1OCc1ccccc1,0.3,39.1*,-5.5,-5.2,1.7
CC(NC(=O)CCc1nnc(-c2ccc(-c3ccccc3)cc2)o1)c1nc2ccccc2[nH]1 (configuration not stated),0.7,23.4*,1.5,1.3,-4.0
COc1ccc(NC(=O)N[C@@H](CCSC)C(=O)O)cc1OC,1.6,-5.9,18.8,-4.8,-1.5
COC(=O)[C@]12C[C@H](CC(=O)N3CCOCC3)C(=O)N(Cc3cccc4ccccc34)C1=C[C@H](COCc1ccccc1)O[C@@H]2C,-5.1,-3.0,-3.7,x,3.3
Cc1ccc(-n2c3c(c(=O)[nH]c2=O)C(NS(=O)(=O)c2ccc(Cl)cc2)(C(F)(F)F)C(=O)N3)cc1 (configuration not stated),4.4,28.4*,2.0,1.1,2.1
CCN(CCn1cccn1)C(=O)c1cc(COc2cc(C)ccc2C)on1,-0.8,30.7*,-4.1,0.8,1.2
CCOc1ncccc1C(=O)Nc1ccc(F)c(Cl)c1,7.8,76.2*,-2.0,-2.8,0.0
COc1ccc(OC)c(S(=O)(=O)NC2CC(=O)N(c3cccc(F)c3)C2)c1 (configuration not stated),-5.9,-1.6,7.9,2.7,4.4
CC(=O)OC12CCCN(C1)/C(=C/c1cccc(Cl)c1)C2 (configuration not stated),-1.8,0.4,-5.2,x,-2.4
COc1ccc(C(=O)OCC(=O)c2ccc3c(c2)NC(=O)CO3)cc1OC,-3.0,58.5*,-4.3,2.5,2.7
COc1ccc2nc(/N=C\N(C)C)sc2c1,2.1,0.1,4.2,2.4,0.2
O=S(=O)(c1ccc(Cl)nc1)N1CCc2ccccc21,2.0,41.8*,5.8,-3.0,1.2
CCn1nnnc1SCC(=O)Nc1ccc2c(c1)OCO2,-3.2,1.9,-0.9,1.4,0.6
CS(=O)(=O)N(CC(=O)NC1CCCCCC1)Cc1ccc(Cl)cc1,-1.2,48.6*,1.3,-2.8,-2.5
COCCCNCCCCOc1ccc(OCc2ccccc2)cc1,1.4,3.9,8.0,1.8,0.6
NC(=O)NCCC1=CCCCC1,-6.0,-2.4,10.1,0.8,-2.2
COC(=O)C1CC(=O)N(c2ccc(OCc3ccccc3Cl)cc2)C1 (configuration not stated),0.7,24.0*,-10.5,-1.9,0.9
CCS(=O)(=O)c1ccc(N=Nc2ccc(O)c3ncccc23)c(OC)c1,-1.2,-6.5,-1.7,6.9,-0.6
Cc1ccc(NC(=O)[C@H](NC(=O)[C@@H]2Cc3ccccc3CN2)c2ccccc2)c(C)c1,2.6,-0.9,-0.6,-2.2,-6.8
CC1=NN(c2ccccc2)C(=O)C1N=Nc1ccccc1 (configuration not stated),-0.4,1.5,-6.4,3.2,0.4
O=C(Nc1ccc2c(c1)OCO2)OC1CCC12CCCCC2 (configuration not stated),3.1,-5.7,8.3,x,-3.9

# Screening data from PubChem BioAssay.
